Source: ChEMBL document CHEMBL1269001, “Design, synthesis and biological evaluation of quinoline amide derivatives as novel VEGFR-2 inhibitors” (Bioorg Med Chem Lett, 2010)

How the values were obtained:
HUVEC [1] = test: Inhibition of VEGF-induced proliferation in HUVEC cells assessed as BrdU incorporation by ELISA; type: functional, cell-based; conditions: Homo sapiens
Procedure, shortened: (§1)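 HUVEC were seeded in 5% FBS medium on type 1 collagen-coated plates and incubated overnight at 37 °C, 5% CO₂. The medium was replaced with inhibitor at various concentrations in serum-free medium. Cells were incubated a further 72 h, with BrdU added during the last 18–24 h. Incorporation was read by ELISA.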

HUVEC [2] = test: Inhibition of […]-induced proliferation in HUVEC cells assessed as BrdU incorporation by ELISA; type: functional, cell-based; conditions: Homo sapiens; procedure, shortened: as §1
[3] = molecular target: Vascular endothelial growth factor receptor 2 (Homo sapiens, UniProt P35968); test: Inhibition of VEGFR2
Vascular endothelial growth factor receptor 2, sequence (P35968 whole entry): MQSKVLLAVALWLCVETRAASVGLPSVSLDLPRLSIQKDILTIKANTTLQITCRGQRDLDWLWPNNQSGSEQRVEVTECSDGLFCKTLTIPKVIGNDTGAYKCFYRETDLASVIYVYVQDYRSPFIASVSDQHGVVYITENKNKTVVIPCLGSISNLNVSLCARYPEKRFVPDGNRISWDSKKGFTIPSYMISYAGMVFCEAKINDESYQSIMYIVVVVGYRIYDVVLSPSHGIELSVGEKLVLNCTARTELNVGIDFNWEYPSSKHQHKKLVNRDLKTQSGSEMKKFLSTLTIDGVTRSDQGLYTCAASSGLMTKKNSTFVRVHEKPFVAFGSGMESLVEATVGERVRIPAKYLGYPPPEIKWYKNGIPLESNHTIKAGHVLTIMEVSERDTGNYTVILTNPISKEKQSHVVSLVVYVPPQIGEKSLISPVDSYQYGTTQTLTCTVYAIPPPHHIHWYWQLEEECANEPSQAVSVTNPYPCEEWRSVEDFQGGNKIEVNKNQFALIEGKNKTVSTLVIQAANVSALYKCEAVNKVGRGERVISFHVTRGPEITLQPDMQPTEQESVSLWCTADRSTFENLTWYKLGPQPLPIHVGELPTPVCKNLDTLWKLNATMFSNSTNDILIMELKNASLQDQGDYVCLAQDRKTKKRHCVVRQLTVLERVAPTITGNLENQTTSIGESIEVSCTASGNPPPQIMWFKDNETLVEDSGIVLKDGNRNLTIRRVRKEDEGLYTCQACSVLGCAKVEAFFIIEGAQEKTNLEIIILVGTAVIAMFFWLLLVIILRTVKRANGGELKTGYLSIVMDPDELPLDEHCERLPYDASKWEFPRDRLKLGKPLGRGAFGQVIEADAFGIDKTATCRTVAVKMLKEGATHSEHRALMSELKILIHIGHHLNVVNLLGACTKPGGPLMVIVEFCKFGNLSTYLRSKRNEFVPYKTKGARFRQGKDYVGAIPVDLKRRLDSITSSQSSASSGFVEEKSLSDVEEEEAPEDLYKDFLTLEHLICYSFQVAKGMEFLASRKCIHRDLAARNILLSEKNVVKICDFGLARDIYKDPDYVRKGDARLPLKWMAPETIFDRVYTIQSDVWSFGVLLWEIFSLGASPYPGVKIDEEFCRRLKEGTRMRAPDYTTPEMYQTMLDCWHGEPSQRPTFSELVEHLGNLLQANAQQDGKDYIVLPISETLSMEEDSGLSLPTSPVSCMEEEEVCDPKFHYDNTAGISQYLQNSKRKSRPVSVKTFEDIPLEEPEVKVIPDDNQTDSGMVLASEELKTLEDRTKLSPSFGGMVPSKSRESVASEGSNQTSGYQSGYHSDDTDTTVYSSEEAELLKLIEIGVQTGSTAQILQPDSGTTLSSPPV

Row | SMILES | IC50 (HUVEC [1]) | IC50 (HUVEC [2]) | IC50 [3]
1 | O=C(Nc1cccc2cccnc12)c1ccccc1 | 72.4 nM | 1160 nM | 135 nM
2 | O=C(Nc1cccc2cccnc12)c1ccc(Cl)cc1 | 15.2 nM | 220 nM | 125 nM
3 | O=C(Nc1cccc2cccnc12)c1ccccc1Cl | 123 nM | 1150 nM | 23.6 nM
4 | O=C(Nc1cccc2cccnc12)c1ccc(Cl)nc1 | 141 nM | 560 nM | 84.9 nM
5 | O=C(Nc1cccc2cccnc12)c1cncc(Br)c1 | 211 nM | 346 nM | 209 nM
6 | O=C(Nc1cnc2ccccc2c1)c1ccccc1 | 78.9 nM | 68 nM | 107 nM
7 | O=C(Nc1cnc2ccccc2c1)c1cncc(Br)c1 | 59.5 nM | 1140 nM | 88.5 nM
8 | O=C(Nc1cccc2cccnc12)c1ccc([N+](=O)[O-])cc1 | 46.7 nM | 450 nM | 113 nM
9 | O=C(Nc1cccc2cccnc12)c1cccc([N+](=O)[O-])c1 | 15.8 nM | 210 nM | 16.5 nM
10 | O=C(Nc1cccc2cccnc12)c1cc(Cl)ccc1O | 5.5 nM | 110 nM | 3.8 nM
11 | Cc1ccc(C(=O)Nc2cccc3cccnc23)c(O)c1 | 19.8 nM | 45 nM | 9.6 nM
12 | Cc1cccc(C(=O)Nc2cccc3cccnc23)c1O | 26.3 nM | 1140 nM | 26.5 nM
13 | O=C(Nc1cccc2cccnc12)c1cc(Br)cnc1O | 12.9 nM | 560 nM | 5.5 nM
14 | Cc1cnc(O)c(C(=O)Nc2cccc3cccnc23)c1 | 13.6 nM | 1150 nM | 13.5 nM
15 | Cc1cccc(C(=O)Nc2cnc3ccccc3c2)c1Br | 11.6 nM | 660 nM | 28.4 nM
16 | Cc1cc(Cl)cc(C(=O)Nc2cnc3ccccc3c2)c1 | 76.3 nM | 560 nM | 326 nM
17 | O=C(Nc1cnc2ccccc2c1)c1cc(Br)cc(Br)c1O | 18.9 nM | 240 nM | 32.4 nM
18 | O=C(Nc1cnc2ccccc2c1)c1cccc(Cl)c1O | 28.4 nM | 340 nM | 72.8 nM
19 | Cc1cc(Br)cc(C(=O)Nc2cnc3ccccc3c2)c1O | 18.9 nM | 470 nM | 12.4 nM
20 | O=C(Nc1cnc2ccccc2c1)c1cc(Cl)cnc1Br | 58.9 nM | 1240 nM | 23.4 nM
21 | Cc1cnc(Cl)c(C(=O)Nc2cnc3ccccc3c2)c1 | 77.6 nM | 885 nM | 102 nM
22 | Cc1cc(Br)cc(C(=O)Nc2cnc3ccccc3c2)c1 | 89.6 nM | 720 nM | 113 nM
23 | O=C(Nc1cnc2ccccc2c1)c1cc(Cl)c(O)nc1O | 14.5 nM | 460 nM | 32.7 nM
24 | Cc1cccc(C(=O)Nc2cnc3ccccc3c2)c1O | 35.7 nM | 780 nM | 25.5 nM
